The source of these data is ChEMBL document CHEMBL3286132, “Syntheses, characterization and evaluation of novel 2,6-diarylpiperidin-4-ones as potential analgesic-antipyretic agents” (Eur J Med Chem, 2014).

Usually inhibition in vivo stands for the percentage by which the read-out fell short of the control. Usually logP stands for a log measure of how a compound divides between an organic and an aqueous phase. Low values mean a more hydrophilic compound, high ones a more lipophilic compound.

The subject of data set [1] is Rattus norvegicus. Put plainly: Antipyretic activity in Wistar rat assessed as reduction in Brewer's yeast-induced hyperthermia measured as rectal temperature at 60 mg/kg, po administered 18 hrs post challenge measured after 2 hrs post dose (reference value: 39.320 +/- 0.102 degC). The format is functional. In a few lines:
(§1)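 Male Wistar rats (200-300 g), fasted, groups of 5. Fever induced by sc 15% brewer's yeast in normal saline (10 ml/kg). Rectal temperature taken with a digital thermometer inserted about 7 mm. After 18 h, rats at 38 °C or above were used. Dosed orally as suspension in 0.5% CMC; vehicle controls. Temperature then read at set times after dosing. Values are means of five.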

Data set [2] deals with Rattus norvegicus. Briefly: Antipyretic activity in Wistar rat assessed as reduction in Brewer's yeast-induced hyperthermia measured as rectal temperature at 60 mg/kg, po administered 18 hrs post challenge measured after 1 hr post dose (reference value: 39.300 +/- 0.071 degC). The class given is functional. In a few lines:
as §1

The nature of data set [3]: Hydrolysis of the compound in simulated intestinal fluid at 10 mg after 120 mins by spectrophotometry. The format is ADME. Particulars: read-out: Drug degradation. In a few lines: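 Samples shaken on an orbital shaker at 37 ± 2 °C in simulated intestinal fluid. Aliquots were drawn at 0, 15, 30, 45, 60, 75, 90, 105 and 120 min, then diluted, filtered and read spectrophotometrically at each compound's λmax. % hydrolysed = (A0 − A120)/A0 × 100.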

For data set [4], the system named is Mus musculus. Put plainly: Neurotoxicity in po dosed albino mouse assessed as alteration of motor activity […] by rotarod test. The class given is toxicity, organism-based. Conditions: in vivo. For orientation: In the rotarod test animals must keep their balance on a rotating rod.
Data set [5] concerns Rattus norvegicus. Put plainly: Antipyretic activity in Wistar rat assessed as reduction in Brewer's yeast-induced hyperthermia measured as rectal temperature at 60 mg/kg, po administered 18 hrs post challenge measured after 3 hrs post dose (reference value: 39.400 +/- 0.071 degC). The class given is functional. In a few lines: as §1
Data set [6] relates to Mus musculus. Put plainly: Analgesic activity in albino mouse assessed as inhibition of acetic acid-induced writhing at 60 mg/kg, po administered 1 hr prior challenge relative to control. The class given is functional. In a few lines: (§2)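 Male albino mice (25-30 g), fasted 20-24 h, groups of 5. Dosed orally as suspension in 0.5% sodium CMC; vehicle controls. 1 h later, 1% acetic acid in normal saline (10 ml/kg) given ip. Starting 5 min after injection, writhes counted over 30 min. Percent inhibition calculated from group mean writhes versus control.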
(An intraperitoneal irritant provokes the stretching counted in writhing tests.)

The nature of data set [7]: Partition co-efficient, log P of the compound in ocatanol-water by shake flask method. The class given is physicochemical. Conditions: octanol/water. In a few lines:
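Shake-flask method: 2 mg dissolved in 50 ml water plus 50 ml octanol, shaken 30 min and left 24 h to equilibrate. Phases were separated, and octanol-phase concentration was taken from absorbance against a standard curve. Log P was calculated from that concentration.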

Data set [8] deals with Rattus norvegicus. Briefly: Antipyretic activity in Wistar rat assessed as reduction in Brewer's yeast-induced hyperthermia measured as rectal temperature at 150 mg/kg, po administered 18 hrs post challenge measured after 2 hrs post dose (reference value: 39.320 +/- 0.102 degC). The class given is functional. In a few lines:
as §1

Data set [9] concerns Rattus norvegicus. Put plainly: Antipyretic activity in Wistar rat assessed as reduction in Brewer's yeast-induced hyperthermia measured as rectal temperature at 150 mg/kg, po administered 18 hrs post challenge measured after 1 hr post dose (reference value: 39.300 +/- 0.071 degC). The class given is functional. In a few lines:
as §1

In data set [10] the test system is Rattus norvegicus. Put plainly: Antipyretic activity in Wistar rat assessed as reduction in Brewer's yeast-induced hyperthermia measured as rectal temperature at 150 mg/kg, po administered 18 hrs post challenge measured after 3 hrs post dose (reference value: 39.400 +/- 0.071 degC). The class given is functional. In a few lines: as §1
Data set [11] has as its system Mus musculus. Put plainly: Neurotoxicity in albino mouse assessed as alteration of motor activity at 2 mg/kg, po measured after 60 mins for 60 secs by rotarod test. The format is toxicity, organism-based. The arrangement: dose 2 mg/kg, route oral. Particulars: in vivo. In a few lines: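 Male albino mice on a 1 in. knurled wooden rod rotating at 6–10 rpm. Testing began 60 min after oral dosing. Neurological toxicity was defined as failure to stay on the rod for 1 min or more.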

Data set [12] deals with Mus musculus. Briefly: Analgesic activity in albino mouse assessed as inhibition of acetic acid-induced writhing at 10 mg/kg, po administered 1 hr prior challenge relative to control. The format is functional. In a few lines: as §2

For the molecule `CC1C(=O)CC(c2ccc(Cl)cc2)N(C(=O)CCl)C1c1ccc(N(C)C)cc1` (stereo not given), the figures for the T in the data set on Rattus norvegicus [1], with Rattus norvegicus [2] and in the data set with Rattus norvegicus [5] were 38.56 °C, 39 °C and 37.86 °C, respectively. Moreover, in data set [3], the degraded at 2 h is 76.8%. Further, in the data set on Mus musculus [4], the Activity entry was “Non-toxic”. The inhibition in vivo at 60 mg/kg with Mus musculus [6] was 17.8%. Further, in data set [7], the logP was 1.24.

`CC1C(=O)CC(c2ccc(Cl)cc2)N(C(=O)CN2CCN(C)CC2)C1c1ccc(N(C)C)cc1` (stereo not given): the values for the T in the data set on Rattus norvegicus [1], in the data set on Rattus norvegicus [2] and with Rattus norvegicus [5] were 38.14 °C, 38.9 °C and 37.52 °C, respectively. Also, the degraded at 2 h in data set [3] was 77.6%. For the same molecule, the Activity result in the data set on Mus musculus [4] is “Non-toxic”. In addition, the inhibition in vivo at 60 mg/kg in the data set with Mus musculus [6] is 28.1%. In data set [7], this molecule yielded a logP of 1.35.

Take `CC1C(=O)CC(c2ccc(F)cc2)N(C(=O)CCl)C1c1ccc(Cl)cc1` (stereo not given): the T in the data set with Rattus norvegicus [1] was determined as 37.54 °C; with Rattus norvegicus [2] it was 38.14 °C; in the data set with Rattus norvegicus [5], 37.16 °C. Besides, the degraded at 2 h in data set [3] was 1.17%. Further, the Activity entry in the data set with Mus musculus [4] is listed as “Non-toxic”. Further, the inhibition in vivo at 60 mg/kg with Mus musculus [6] was found to be 57.6%. The same molecule gave a logP in data set [7] of 1.72.

Regarding `CC1C(=O)CC(c2ccc(F)cc2)N(C(=O)CN2CCN(C)CC2)C1c1ccc(Cl)cc1` (stereo not given), the T in the data set on Rattus norvegicus [1] was 37.16 °C; in the data set on Rattus norvegicus [2], 37.9 °C; in the data set on Rattus norvegicus [5], 37.18 °C. The degraded at 2 h in [3] is 4.49%. The Activity entry in the data set with Mus musculus [4] is listed as “Non-toxic”. In addition, in the data set with Mus musculus [6], the inhibition in vivo at 60 mg/kg came to 65.5%. This molecule came in with a logP in [7] of 2.09.

Turning to `COc1ccc(C2C(C)C(=O)CC(c3ccc(F)cc3)N2C(=O)CCl)cc1` (stereo not given), the results for the T in the data set on Rattus norvegicus [1], in the data set on Rattus norvegicus [2] and in the data set with Rattus norvegicus [5] were 37.9 °C, 38.58 °C and 37.2 °C, respectively. Besides, in [3], the degraded at 2 h is 2.01%. In the data set with Mus musculus [4], the Activity result is given as “Non-toxic”. Further, in the data set on Mus musculus [6], the inhibition in vivo at 60 mg/kg turned out to be 51.2%. The logP in [7] worked out at 1.42.

Take `COc1ccc(C2C(C)C(=O)CC(c3ccc(F)cc3)N2C(=O)CN2CCN(C)CC2)cc1` (stereo not given): the results for the T with Rattus norvegicus [1], in the data set with Rattus norvegicus [2] and in the data set with Rattus norvegicus [5] were 37.44 °C, 38.18 °C and 37.1 °C, respectively. Also, the degraded at 2 h in data set [3] is 2.51%. Moreover, in the data set on Mus musculus [4], the Activity result is given as “Non-toxic”. Besides, the inhibition in vivo at 60 mg/kg with Mus musculus [6] stood at 55.2%. The log partition coefficient (logP) in [7] is 1.53.

As for `CC1C(=O)CC(c2ccc(Cl)cc2)N(C(=O)CCl)C1c1ccc(O)cc1` (stereo not given), the T in the data set with Rattus norvegicus [1] turned out to be 38.5 °C; in the data set with Rattus norvegicus [2] it was 38.92 °C; in the data set with Rattus norvegicus [5], 37.14 °C. Besides, the degraded at 2 h in data set [3] was 42.7%. Besides, the Activity result in the data set on Mus musculus [4] was “Non-toxic”. Besides, the inhibition in vivo at 60 mg/kg in the data set on Mus musculus [6] was found to be 39.7%. The logP in data set [7] stood at 1.05.

Take `COc1ccc(C2C(C)C(=O)CC(c3ccc(Cl)cc3)N2C(=O)CCl)cc1` (stereo not given): the T in the data set on Rattus norvegicus [1] came out at 38.36 °C; in the data set with Rattus norvegicus [2], 38.76 °C; with Rattus norvegicus [5], 37.2 °C. Further, the degraded at 2 h in data set [3] is 2.68%. The Activity entry with Mus musculus [4] is given as “Non-toxic”. Further, the inhibition in vivo at 60 mg/kg in the data set on Mus musculus [6] turned out to be 44.1%. Further, the logP in data set [7] is 1.29.

Turning to `COc1ccc(C2C(C)C(=O)CC(c3ccc(Cl)cc3)N2C(=O)CN2CCN(C)CC2)cc1` (stereo not given), the T was 37.68 °C in the data set on Rattus norvegicus [1], 38.52 °C in the data set on Rattus norvegicus [2] and 37.28 °C with Rattus norvegicus [5]. In [3], the degraded at 2 h was 18.8%. In addition, the Activity result in the data set on Mus musculus [4] is “Non-toxic”. Also, the inhibition in vivo at 60 mg/kg in the data set on Mus musculus [6] was 53%. The molecule also came in with a logP in data set [7] of 1.48.

Regarding `CC1C(=O)CC(c2ccc(F)cc2)N(C(=O)CCl)C1c1ccc(O)cc1` (stereo not given), the results for the T in the data set with Rattus norvegicus [1], in the data set with Rattus norvegicus [2] and in the data set with Rattus norvegicus [5] were 38.3 °C, 38.72 °C and 37.16 °C, respectively. Also, in data set [3], the degraded at 2 h was 43.2%. In addition, the Activity result in the data set on Mus musculus [4] is given as “Non-toxic”. Besides, the inhibition in vivo at 60 mg/kg with Mus musculus [6] was 51.2%. Moreover, the logP in data set [7] was determined as 1.14.

In the case of `CC(=O)Nc1ccc(O)cc1` [ACETAMINOPHEN], the values for the T with Rattus norvegicus [8], with Rattus norvegicus [9] and with Rattus norvegicus [10] were 37.14 °C, 37.88 °C and 37.1 °C, respectively.

With `CN1C(=O)CN=C(c2ccccc2)c2cc(Cl)ccc21` [DIAZEPAM], in the data set with Mus musculus [11], the Activity result is reported as “Toxic”.

Consider `O=C(O)Cc1ccccc1Nc1c(Cl)cccc1Cl` [DICLOFENAC SODIUM], for which the inhibition in vivo at 10 mg/kg with Mus musculus [12] amounted to 56.5%.
